Hits are enriched below; roughly 1.8% of the tested compounds scored in any of these assays.
UPR XBP1 act – activators of adaptive arm of unfolded protein response (XBP1); activation, % at 20 µM; CHO-XBP1 luciferase reporter, IRE1-XBP1 UPR activation, luminescence; percent of tunicamycin response, DMSO as zero; 330,000 tested, 0.33% active;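 active means versus positive control, 20 µM dose yields 30% or more activation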;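 further: 100% = tunicamycin at 10 µg/mL and 0% = DMSO only wells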
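Assay system: IRE1-XBP1 luciferase reporter CHO line. Input: 1000 cells/well. Buffer or medium: F12 with 10% serum. Doses: 20 µM, 1% DMSO. Times: overnight seeding at 37 °C, 6 h compound treatment at 37 °C. Technique: Steady-Glo luciferase glow luminescence, 10 min after reagent addition.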
CRFR2-BP antag – blocks CRF-induced signaling of the CRF-BP/CRF-R2 complex; HEK293 CRF-R2/CRF-BP, CRF-induced calcium fluorescence; inhibition, % at 11.8 µM; 350,000 tested, 0.59% active; AID 588475;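 active means inhibition of the ligand-induced calcium signal above about 50% at the single tested concentration, limit read from the data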
697 NFkB inh – lowers PMA/ionomycin-induced NF-kB signal in 697 B cells; 697 B-cell NF-kB luciferase reporter, 16 h; inhibition, % at 4 µM; 330,000 tested, 0.33% active; AID 435022; in the data active means inhibition above about 35%
UPR CHOP act – activators of apoptotic arm of unfolded protein response (CHOP). CHO-CHOP luciferase reporter, UPR activation, luminescence; percent of tunicamycin response over DMSO baseline. AID 449763. activation, % at 10 µM. 330,000 tested, 0.34% active;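 active means at 10 µM dose, activation of 40% or more, normalized to positive control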;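 further: 100% = tunicamycin at 10 µg/mL and 0% = DMSO alone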
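Test system: CHO CHOP reporter cells. Input: 500 CHO-CHOP cells per well. Medium: F12 with 10% FBS. Technique: luciferase luminescence. Measure: percent activation relative to tunicamycin control. Dosing: 10 µM compound, 0.5% DMSO. Timing: 16-18 h cell attachment, then 6 h compound exposure, 37 °C.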
Jurkat NFkB inh – lowers PMA/ionomycin-induced NF-kB signal in Jurkat cells; PMA/ionomycin-induced NF-kB luciferase reporter, luminescence; AID 435003; 330,000 tested, 0.53% active; inhibition, % at 4 µM; in the data active means inhibition above about 50%
Jurkat NFkB conf – lowers PMA/ionomycin-induced NF-kB signal in Jurkat cells; shares compounds with Jurkat NFkB inh; AID 435020; Jurkat NF-kB luciferase, 16 h; 2,700 tested, 27% active; inhibition, % at 4 µM;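 active means inhibition reaching about 45% at 4 µM in either replicate, limit read from the data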;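 further: plate controls were PMA/ionomycin stimulated DMSO wells for no effect and unstimulated DMSO wells for full effect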
Starred values were filed as active, the others as inactive; . = no result shown.

SMILES | UPR XBP1 act | CRFR2-BP antag | 697 NFkB inh | UPR CHOP act | Jurkat NFkB inh | Jurkat NFkB conf
CCOc1cccc2cc(-c3csc(NC(=O)CCC(=O)NCCCN4CCC(C)CC4)n3)c(=O)oc12 | 2.8 | . | -99.4 | 5.0 | -185.1 | -70.8
CC1CCN(C(=O)c2ccc3c(c2NCCO)C(=O)c2ccccc2C3=O)CC1 | -4.5 | -14.4 | 8.4 | -4.6 | -1.2 | .
O=S(=O)(c1ccc(SCc2ccccc2F)nc1)N1CCCC1 | 4.7 | 9.8 | -27.0 | 2.8 | -4.1 | .
CCN(CC)C1=CC(=[N+]2CCCC2)CC(C)(C)C1 | -1.9 | 16.8 | -0.8 | 1.5 | 46.0 | .
COc1cc(NC(C)=O)ccc1NC(=O)c1cc2ccccc2o1 | 1.0 | 1.4 | -10.1 | 5.2 | -25.4 | .
CN(C)c1ccc2c(c1)OC(N)=C(C#N)C2c1cccc(F)c1 (centres undefined) | 7.8 | -176.2 | -101.5 | -1.0 | 76.9* | 55.4*
CC(C)(C)OC(=O)NCc1ccc(NC(=O)c2nc[nH]c2C(=O)NCCNC(=O)c2[nH]cnc2C(=O)Nc2ccc(CNC(=O)OC(C)(C)C)cc2)cc1 | 0.2 | 22.7 | 15.2 | -1.6 | 62.2* | 35.2
CC(C)CC[n+]1ccn(-c2nc3ccccc3nc2[N-]S(=O)(=O)c2ccccc2)c1 | -2.0 | 2.3 | 2.7 | -0.9 | 0.8 | .
NC(=O)c1ccccc1NC(=O)/C=C/c1ccc(Cl)cc1 | 2.2 | 5.1 | -110.0 | 4.8 | -176.9 | -73.0
CC(C)C(=O)N1CCN(c2ccc(NC(=O)c3ccc([N+](=O)[O-])o3)cc2Cl)CC1 | . | 3.6 | . | . | . | .
O=C(OCc1nc2ccsc2c(=O)[nH]1)c1ccccc1 | 0.2 | -11.0 | -3.4 | 2.1 | 0.9 | .
N#CCCN(Cc1ccccc1)S(=O)(=O)c1cccs1 | 2.1 | 14.0 | 5.5 | -1.8 | -1.8 | .
CCC1OC23CCCCC2C(C#N)(C(=N)O3)C1(C#N)C#N (centres undefined) | -5.8 | -3.3 | 23.7 | 10.5 | -3.5 | .
O=c1cc(-c2cccc(F)c2)[nH]c2ccccc12 | 13.5 | -3.2 | -26.1 | 2.3 | 72.4* | 62.2*
CCN(CC)C(=O)C1=C(C)N(CCCOC)C(=O)C(CC(=O)NCCc2ccccn2)C1 (centres undefined) | . | 2.1 | . | . | . | .
Cc1ccc2c(c1)C=CC(C#N)N2C(=O)c1ccccc1 (centres undefined) | -2.3 | 13.8 | -39.9 | -3.2 | 55.4* | 43.0
CN(CC(=O)Nc1ccccc1Br)C(=O)CCSc1ccc(F)cc1 | -1.8 | 10.0 | 5.6 | 0.2 | 5.3 | .
CCOc1ccc(S(=O)(=O)N2CCN=C2c2ccccc2)cc1 | -0.9 | -5.9 | -65.1 | 1.9 | 54.2* | 12.3
O=C(c1cccc(N2CCCC2=O)c1)N1CCN(c2cccc(Cl)c2)CC1 | -3.9 | -20.0 | -64.6 | 0.4 | 53.1* | 19.9
COc1ccc(C(=O)NCCCC2CCCC2)cc1OC1CCN(C(C)C)CC1 | . | 1.9 | . | . | . | .
CSc1nc2c(c(=O)[nH]c(=O)n2C)n1Cc1ccc(Cl)cc1 | 3.5 | -45.2 | -14.7 | 1.9 | -3.9 | .
O=C1CC[C@@]23CCCN2C(=O)CCCC3C1 (some centres undefined) | 1.1 | -14.3 | -11.1 | 0.5 | . | .
COc1ccc(/C=N/NC(=O)c2cccnc2)cc1CN1CCc2ccccc2C1 | -1.1 | -6.1 | 1.7 | 1.5 | 11.1 | .
CCn1c(/C=C/c2ccc(O)cc2)nc2ccccc2c1=O | 4.0 | 30.6 | -25.3 | 1.2 | -25.4 | .
O=C(Nc1ccc(Cc2ccncc2)cc1)c1ccc(S(=O)(=O)N2CCCC2)cc1 | -0.1 | -96.5 | 3.2 | -1.1 | 50.2* | 47.1*
SMILES | UPR XBP1 act | CRFR2-BP antag | 697 NFkB inh | UPR CHOP act | Jurkat NFkB inh | Jurkat NFkB conf
CCOc1ccc(NS(=O)(=O)c2cc(C(=O)NCCN3CCOCC3)ccc2C)cc1 | -5.8 | 0.9 | 3.6 | 0.4 | 4.0 | .
Cc1cc(NC(=S)NC(=O)c2ccccc2)ccc1-c1cc2ccccc2oc1=O | 0.6 | -24.8 | -23.6 | 0.0 | 59.1* | 4.1
C=C(C)COc1ccc(-c2n[nH]c(C)c2-c2ccc(Br)cc2)c(O)c1 | 14.0 | 5.4 | -18.8 | 0.4 | 50.1* | 25.8
N#C/C(=C/c1ccc(N2CCCCCC2)o1)c1cccc(F)c1 | 2.5 | 8.8 | -12.4 | 12.5 | -0.8 | .
Cc1cccc(N2CCN(C(=O)COc3cc4oc(=O)cc(C)c4cc3Cl)CC2)c1C | -4.6 | -13.5 | -26.4 | 0.9 | 54.2* | 8.3
CCOC(=O)C(C)Oc1cccc2c(=O)n(CC(=O)NCc3ccc4c(c3)OCO4)ccc12 (centres undefined) | 7.5 | 29.0 | -61.7 | -1.2 | 52.3* | 54.0*
CCn1cc(CN2CCC(n3nccc3NC(=O)c3ccc4c(c3)OCO4)CC2)c(C)n1 | -4.0 | 4.7 | 20.8 | 0.4 | 9.1 | .
CO/N=C/C(=N\Nc1ccc(C)cc1)C(=O)c1ccc(OC)cc1 | 7.2 | 2.1 | -6.2 | 0.1 | 50.9* | 32.9
O=C(Nc1ccc(S(=O)(=O)N2CCCC2)cc1)c1ccc(CN2CCc3ccccc3C2)cc1 | -1.0 | -11.9 | -15.2 | 6.5 | 74.5* | 75.1*
Cc1ccc(C(=O)CN2C(=O)NC3(CCCCCC3)C2=O)c(C)c1 | 0.5 | 1.7 | -78.9 | 4.9 | -56.5 | .
CC(=O)N1CC2(CC(c3ccccc3C(F)(F)F)=NO2)CN1c1ccc(Cl)cc1 (centres undefined) | . | -5.7 | . | . | . | .
COc1ccc(C(CNC(=O)c2oc3c(Cl)cccc3c2C)N2CCCC2)cc1 (centres undefined) | -2.3 | -20.1 | 4.4 | -0.4 | -8.8 | .
COC(=O)c1ccc(/C=C/c2nc3ccccc3c(=O)[nH]2)cc1 | -11.0 | -5.8 | -43.1 | -2.8 | -112.5 | .
C[C@H](CO)N1C[C@H](C)[C@H](CN(C)Cc2ccncc2)Oc2cc(-c3ccccc3F)ccc2S1(=O)=O | . | 9.2 | . | . | . | .
Cc1ccc(Cn2c(=N)n(CC(O)COc3ccccc3)c3ccccc32)cc1 (centres undefined) | 1.0 | -16.4 | -39.7 | 0.3 | 52.6* | 12.1
CC1CCCC(NC(=O)CCNC(=O)c2ccc([N+](=O)[O-])cc2)C1C (centres undefined) | -3.4 | -0.5 | 23.2 | -0.5 | 17.8 | .
N#C/C(=N\Nc1cccc(F)c1)C(=N)N1CCCCCC1 | -3.4 | -13.6 | -142.9 | 4.1 | -167.7 | -52.9
O=C(COc1ccc(Oc2ccccc2)cc1)NCc1cn2ccccc2n1 | 14.8 | -3.2 | 4.2 | 0.9 | 63.3* | 23.4
COc1ccc(OC)c(S(=O)(=O)Nc2c(C)n(C)n(-c3ccccc3)c2=O)c1 | -4.4 | -13.8 | 5.6 | 2.8 | -3.4 | .
O=C(NCCNc1ccnc2cc(Cl)ccc12)c1ccccc1F | -2.5 | 0.0 | -37.2 | 4.0 | 56.1* | 29.2
Cc1cccc(-n2ncc3c(N4CCCC4)ncnc32)c1 | -4.5 | -17.8 | -163.6 | -2.7 | -112.1 | .
CCOC(=O)CS(=O)(=O)c1nc(-c2ccccc2)cc(C(F)(F)F)n1 | -8.8 | 12.8 | -51.4 | -11.3 | -7.2 | .
